Vmax, k and MIC data for ten compounds are collected here from ChEMBL document CHEMBL1122389, “Synthesis and substituent effects on antibacterial activity, alkaline hydrolysis rates, and infrared absorption frequencies of some cephem analogues related to latamoxef (moxalactam)” (J Med Chem, 1983).

The nature of series [1]: V max(amide I) measured in dimethyl sulfoxide. Type of series: ADME. Summed up: (§1)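 IR stretching frequencies measured in dimethyl sulfoxide solution. Frequencies are calibrated against the rotational bands of the vapor.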
Series [2] in a line: Pseudo-first order rate of beta-lactam cleavage at pH 9.2 and 35 degrees C. Type of series: ADME. The procedure, abridged: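 Alkaline hydrolysis at pH 9.2 and 35.0 °C, followed as loss of absorbance near 260 nm. This is a slightly lower pH than a pH 9.94 carbonate buffer (NaHCO3 + Na2CO3 + NaCl, μ = 0.5). Pseudo-first-order k is obtained by least squares over the linear regions at 95% confidence.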

Series [3] can be described thus: V max(beta-lactam) measured in dimethyl sulfoxide. It counts as ADME. The procedure, abridged:
as §1

The subject of series [4] is Klebsiella pneumoniae. Kind of series: Minimum inhibitory concentration (MIC) against Klebsiella pneumoniae SRL-1 in gradient plate method. It counts as functional. The procedure, abridged: (§2)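 Gradient plate technique. Compound is incorporated into a tilted bottom agar layer, then overlaid horizontally with compound-free agar. A 10^6 cells/mL suspension is streaked across the gradient and incubated at 37 °C for 18–20 h. MIC is calculated from the growth distance along the streak and the original bottom-layer concentration.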

The subject of series [5] is Escherichia coli. Kind of series: Minimum inhibitory concentration (MIC) against Escherichia coli NIHJ JC-2 in gradient plate method. Type of series: functional. Summed up: as §2
Series [6] relates to Escherichia coli. Kind of series: Minimum inhibitory concentration (MIC) against Escherichia coli NIHJ JC-2 in agar dilution method. It counts as functional. The procedure, abridged:
(§3)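 Agar dilution on sensitivity test agar. Overnight tryptose broth culture diluted in the same broth to about 10^6 cells/mL and inoculated onto agar containing serial twofold dilutions of antibiotic. Incubated at 37 °C for 18–20 h. MIC taken as the lowest concentration inhibiting visible growth.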
Background: Agar dilution tests growth on a series of plates holding different concentrations.

Series [7] relates to Klebsiella pneumoniae. Kind of series: Minimum inhibitory concentration (MIC) against Klebsiella pneumoniae SRL-1 iin agar dilution method. Type of series: functional. Summed up: as §3
Series [8] deals with Klebsiella pneumoniae. Kind of series: Minimum inhibitory concentration (MIC) against Klebsiella pneumoniae SRL-1 in agar dilution method. Type of series: functional. Summed up:
as §3

The term MIC denotes the lowest concentration that inhibits growth of the organism. Low readings indicate a more susceptible organism, high ones a less susceptible organism. Regarding `Cn1nnnc1SCC1=C(C(=O)[O-])N2C(=O)[C@@H](NC(=O)Cc3ccc(O)cc3)C2SC1.[Na+]` (some centres undefined), the Vmax in series [1] is 1676.3 cm⁻¹; in series [3], 1773.1 cm⁻¹. The same compound had a k in series [2] of 0.0227 h⁻¹. Further, the MIC against Klebsiella pneumoniae [4] stood at 1.4 µg/mL; in the series on Escherichia coli [5], 1.2 µg/mL.

On to `CO[C@@]1(NC(=O)Cc2ccc(O)cc2)C(=O)N2C(C(=O)[O-])=C(CSc3nnnn3C)COC21.[Na+]` (some centres undefined), for which the Vmax in series [1] amounted to 1694.9 cm⁻¹; in series [3], 1772.9 cm⁻¹. The k in series [2] was determined as 0.228 h⁻¹. The MIC against Klebsiella pneumoniae [4] is 0.1 µg/mL; against Escherichia coli [5], 0.08 µg/mL.

For the compound `CO[C@@]1(NC(=O)C(C(=O)[O-])c2ccc(O)cc2)C(=O)N2C(C(=O)[O-])=C(CSc3nnnn3C)COC21.[Na+].[Na+]` (some centres undefined), the MIC with Escherichia coli [6] stood at 0.1 µg/mL; in the series on Klebsiella pneumoniae [7], 0.1 µg/mL; in the series with Klebsiella pneumoniae [4], 0.06 µg/mL; with Escherichia coli [5] it was 0.09 µg/mL. Moreover, the Vmax in series [1] is 1686.6 cm⁻¹; in series [3], 1771.8 cm⁻¹. Also, the k in series [2] turned out to be 0.178 h⁻¹.

In the case of `Cn1nnnc1SCC1=C(C(=O)[O-])N2C(=O)[C@@H](NC(=O)C(C(=O)[O-])c3ccc(O)cc3)C2OC1.[Na+].[Na+]` (some centres undefined), the Vmax is 1665.4 cm⁻¹ in series [1] and 1779.2 cm⁻¹ in series [3]. In series [2], this compound displayed a k of 0.127 h⁻¹. Besides, the figures for the MIC against Klebsiella pneumoniae [4] and in the series with Escherichia coli [5] were 0.3 µg/mL and 0.29 µg/mL, respectively.

As for `Cn1nnnc1SCC1=C(C(=O)[O-])N2C(=O)[C@@](C)(NC(=O)C(C(=O)[O-])c3ccc(O)cc3)C2OC1.[Na+].[Na+]` (some centres undefined), the MIC against Escherichia coli [6] and against Klebsiella pneumoniae [8] was 12.5 µg/mL each time. In addition, the results for the Vmax in series [1] and in series [3] were 1668.2 cm⁻¹ and 1774.5 cm⁻¹, respectively. In addition, in series [2], the k worked out at 0.0148 h⁻¹.

As to `Cn1nnnc1SCC1=C(C(=O)[O-])N2C(=O)[C@@H](NC(=O)C(C(=O)[O-])c3ccc(O)cc3)C2SC1.[Na+].[Na+]` (some centres undefined), the Vmax worked out at 1669 cm⁻¹ in series [1] and 1770 cm⁻¹ in series [3]. This compound showed a k in series [2] of 0.0239 h⁻¹. In addition, the MIC is 2.3 µg/mL against Klebsiella pneumoniae [4] and 1.5 µg/mL with Escherichia coli [5].

Turning to `COC1(NC(=O)C(C(=O)[O-])c2ccc(O)cc2)C(=O)N2C(C(=O)[O-])=C(CSc3nnnn3C)CCC21.[Na+].[Na+]` (centres undefined), the MIC against Escherichia coli [6] was 6.25 µg/mL; in the series with Klebsiella pneumoniae [8], 3.13 µg/mL. Besides, the Vmax in series [1] was 1684.5 cm⁻¹; in series [3] it was 1757 cm⁻¹. In series [2], this compound showed a k of 0.0694 h⁻¹.

As for `CO[C@@]1(NC(=O)C(C(=O)[O-])c2ccc(O)cc2)C(=O)N2C(C(=O)[O-])=C(CSc3nnnn3C)CSC21.[Na+].[Na+]` (some centres undefined), the MIC against Escherichia coli [6] came to 0.78 µg/mL; with Klebsiella pneumoniae [7] it was 0.39 µg/mL; in the series with Klebsiella pneumoniae [4], 0.37 µg/mL; with Escherichia coli [5], 0.55 µg/mL. The Vmax in series [1] was 1682.3 cm⁻¹; in series [3] it was 1767.8 cm⁻¹. Besides, the k in series [2] was found to be 0.0239 h⁻¹.

Turning to `CO[C@@]1(NC(=O)Cc2ccc(O)cc2)C(=O)N2C(C(=O)[O-])=C(CSc3nnnn3C)CSC21.[Na+]` (some centres undefined), the Vmax in series [1] turned out to be 1690.6 cm⁻¹; in series [3], 1768.1 cm⁻¹. The compound further registered a k in series [2] of 0.0351 h⁻¹. Moreover, the MIC turned out to be 1.3 µg/mL against Klebsiella pneumoniae [4] and 0.5 µg/mL against Escherichia coli [5].

`Cn1nnnc1SCC1=C(C(=O)[O-])N2C(=O)[C@@H](NC(=O)Cc3ccc(O)cc3)C2OC1.[Na+]` (some centres undefined): the Vmax was 1674.5 cm⁻¹ in series [1] and 1778.2 cm⁻¹ in series [3]. For the same compound, the k in series [2] was 0.139 h⁻¹. Moreover, the MIC worked out at 0.31 µg/mL against Klebsiella pneumoniae [4] and 0.34 µg/mL against Escherichia coli [5].
